Measurements collected from several papers.
Lines come from different studies, so protocols differ.
Target: Inhibitor of nuclear factor kappa-B kinase subunit epsilon (IKBKE, Homo sapiens, UniProt Q14164)
One construct used (Q14164 1-716): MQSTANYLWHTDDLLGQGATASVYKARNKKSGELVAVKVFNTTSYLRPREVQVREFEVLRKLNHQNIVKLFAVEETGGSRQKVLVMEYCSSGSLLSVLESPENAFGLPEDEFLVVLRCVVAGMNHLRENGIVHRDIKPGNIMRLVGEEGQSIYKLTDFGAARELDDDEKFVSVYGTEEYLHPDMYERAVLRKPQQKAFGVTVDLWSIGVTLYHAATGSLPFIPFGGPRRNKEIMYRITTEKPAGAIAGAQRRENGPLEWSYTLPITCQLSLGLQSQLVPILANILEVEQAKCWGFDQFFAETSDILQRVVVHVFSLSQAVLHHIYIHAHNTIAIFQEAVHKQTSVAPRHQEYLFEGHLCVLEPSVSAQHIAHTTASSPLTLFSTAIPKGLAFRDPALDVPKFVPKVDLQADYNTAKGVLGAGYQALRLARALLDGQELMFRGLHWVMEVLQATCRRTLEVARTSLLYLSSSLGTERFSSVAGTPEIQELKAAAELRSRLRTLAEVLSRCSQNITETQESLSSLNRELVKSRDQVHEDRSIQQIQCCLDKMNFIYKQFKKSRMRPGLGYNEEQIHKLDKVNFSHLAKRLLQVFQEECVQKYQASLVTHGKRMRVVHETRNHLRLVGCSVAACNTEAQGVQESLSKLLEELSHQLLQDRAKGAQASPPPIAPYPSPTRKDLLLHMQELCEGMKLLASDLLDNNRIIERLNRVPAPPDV

The inhibition of Cn1cc(-c2cc(F)cc(N3CCn4c(cc5c4CCCC5)C3=O)c2CO)cc(Nc2ccc(N3CCN(C4COC4)CC3)cn2)c1=O is reported as 12% (enzyme activity; inhibitor; 0.1 µM).
With Nc1ncc(-c2nc(N3CCOCC3)nc(N3CCOCC3)n2)c(C(F)F)n1 the remaining binding was 99% (binding; competition with immobilised ligand; 10 µM).
N#CC1(c2ccccn2)CCN(Cc2cc(C(=O)O)c(=O)n3ccccc23)CC1 has a remaining binding of 88% (cell-free assay; competition with immobilised ligand; 1 µM).
For Cc1nn(C)cc1-c1nc2c(N3CCN(Cc4ccc(Cl)cc4)CC3)c(Cl)cnc2[nH]1, the remaining binding was 100% (binding; competition with immobilised ligand; 1 µM).
With Cn1cc(-c2cccc(N3CCc4c(sc5c4CC(C)(C)C5)C3=O)c2CO)cc(Nc2ccncn2)c1=O the inhibition was 9% (enzyme activity; inhibitor; 1 µM).
O=c1[nH]c2ccccc2n1C1CCN(Cc2ccc(-c3[nH]c4cc5ncnc5cc4nc3-c3ccccc3)cc2)CC1 has a remaining activity of 91.9% (enzyme activity; 0.5 µM).
The remaining binding of Cn1cncc1[C@@](O)(COc1ccc(C#N)cc1-c1ccc(OC(F)(F)F)cc1)c1ccc(C#N)cc1 is reported as 100% (cell-free assay; competition with immobilised ligand; 1 µM).
The remaining activity of CC(C)(C)c1cc(C=C(C#N)C#N)cc(Br)c1O is reported as 86.8% (enzyme activity; inhibitor; 0.5 µM).
COc1ncccc1-c1cnn2ccc(N3CCN(C(=O)OC(C)C)CC3)nc12 has a remaining binding of 69% (binding; competition with immobilised ligand; 1 µM).
